{"data": "Measurements pooled from the literature", "organism": "Enterococcus faecalis", "note": "Protocols differ between the studies behind these lines."}
{"SMILES": "O=C(O)CN(CCN(CC(=O)O)CC(=O)O)CC(=O)O", "assay": "microbial killing", "system": "OG1RF", "quantity": "MBC", "value": "500 µM"}
{"SMILES": "CCn1cc(C(=O)O)c(=O)c2cc(F)c(N3CCNCC3)cc21", "assay": "microbial killing, broth dilution", "system": "NCTC12697", "quantity": "MBC", "value": "4 µM"}
{"SMILES": "CC1(C)S[C@@H]2[C@H](NC(=O)[C@H](N)c3ccccc3)C(=O)N2[C@H]1C(=O)O", "assay": "microbial growth, agar dilution", "system": "ATCC29212", "setting": "26.93 µM", "quantity": "inhibition", "value": "100%"}
{"SMILES": "Cc1cc(C)n(C(=O)c2ccc(-n3c(C)ccc3C)cc2)n1", "assay": "microbial growth, broth dilution", "system": "ATCC14506", "setting": "18 h", "quantity": "MIC", "value": "125 µg/mL"}
{"SMILES": "COc1cccc(-c2nc3ccc(C)cc3[nH]2)c1", "assay": "microbial growth, broth dilution", "system": "ATCC29212", "quantity": "MIC", "value": "128 µg/mL"}
{"SMILES": "Cc1ccc(C)n1-c1ccc(-c2nnc(-c3c(Cl)cccc3Cl)[nH]2)cc1", "assay": "microbial growth, broth dilution", "system": "ATCC14506", "setting": "18 h", "quantity": "MIC", "value": "8 µg/mL"}
{"SMILES": "Clc1ccc(-c2nc3ccccc3[nH]2)c(Cl)c1", "assay": "microbial growth, broth dilution", "system": "ATCC29212", "quantity": "MIC", "value": "64 µg/mL"}
{"SMILES": "CN[C@H](CC(C)C)C(=O)N[C@H]1C(=O)N[C@@H](CC(N)=O)C(=O)N[C@H]2C(=O)N[C@H]3C(=O)N[C@H](C(=O)N[C@H](C(=O)O)c4cc(O)cc(O)c4-c4cc3ccc4O)[C@H](O)c3ccc(c(Cl)c3)Oc3cc2cc(c3O[C@@H]2O[C@H](CO)[C@@H](O)[C@H](O)[C@H]2O[C@H]2C[C@](C)(N)[C@H](O)[C@H](C)O2)Oc2ccc(cc2Cl)[C@H]1O", "assay": "microbial killing, broth dilution", "system": "NCTC12697", "quantity": "MBC", "value": "16 µM"}
{"SMILES": "CSc1ccc(-c2nc3ccc(C)cc3n2Cc2ccccc2)cc1", "assay": "microbial growth, broth dilution", "system": "ATCC29212", "quantity": "MIC", "value": "128 µg/mL"}
{"SMILES": "c1ccc(CN(CCN(Cc2ccccn2)Cc2ccccn2)Cc2ccccn2)nc1", "assay": "microbial killing", "system": "OG1RF", "quantity": "MBC", "value": "> 2000 µM"}
